2 substances from publication PMC8361970 (Pediatric Diabetes, 2021) can be followed below.

Common to all, as to type: in vivo, human
The subject of data set [1] is children and adolescents (6–17 years) with type 1 diabetes. As to the kind of experiment: Phase 3 trial: adverse events. Particulars: for Duration of nausea AEs / Duration of vomiting AEs: majority of events; for Onset of nausea AEs after dosing: most AEs of nausea.
Data set [2] deals with children and adolescents (6–17 years) with type 1 diabetes, insulin-induced hypoglycemia. To be noted: for Mean PG increase from baseline after 30 min: 30 min after single SC dose, full analysis set; for IV glucose rescue required (participants): within 45 min of single SC dose. In outline:
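After an overnight fast, IV insulin glulisine was infused until PG fell below 80 mg/dL. Five min later, if PG was 54–80 mg/dL, a single SC injection was given. Central-lab PG was taken pre-dose and at 4–45 min (60 min if ≥21 kg). Change from baseline was analysed by ANCOVA (treatment, age group, injection site; baseline PG covariate), with PG at rescue carried forward.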

Data set [3] deals with children and adolescents (6–17 years) with type 1 diabetes. As to the kind of experiment: Phase 3 trial: anti-drug antibodies. Particulars: the one positive participant.

Regarding dasiglucagon, in data set [1], the “Duration of nausea AEs” value is recorded as “less than 2 h”, the “Duration of vomiting AEs” value was “less than 5 min” and the “Onset of nausea AEs after dosing” value fell in the range of 1.5 to 3 h. Moreover, in data set [2], the Mean PG increase from baseline after 30 min came out at 98.2 mg/dL and the “IV glucose rescue required (participants)” value was “none”. Also, in data set [3], the Anti-drug antibody titer result is on record as “low titer”, the “Cross-reaction of anti-drug antibodies with glucagon” value is reported as “did not cross‐react with glucagon” and the “Neutralizing activity of anti-drug antibodies” value is given as “No neutralizing activity was detected”.

As to glucagon [reference compound], in data set [1], the “Duration of nausea AEs” value is recorded as “less than 2 h”, the “Duration of vomiting AEs” value is reported as “less than 5 min” and the “Onset of nausea AEs after dosing” value lay in the range of 1.5 to 3 h. Also, in data set [2], the “Mean PG increase from baseline after 30 min” value worked out at 8440 mg/dL and the “IV glucose rescue required (participants)” value was “none”.
